Test [1] is filed under the species Bos taurus. Description: Displacement of MTC from bovine brain tubulin colchicine binding site at 20 uM by fluorometric assay. The gist of the method: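 Calf brain tubulin 10 μM with 10 μM MTC in 10 mM sodium phosphate, 0.1 mM GTP, pH 7.0, with 20 μM ligand. Excitation at 350 nm. Fluorescence emission spectra recorded and the decrease relative to tubulin-bound MTC taken as displacement from the colchicine site.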

A further test concerns SK-BR-3. In words: Growth inhibition of human SKBR3 cells after 72 hrs by SRB assay. The following applies: SK-BR-3, 72 h. It counts as functional. Summed up: (§1)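 Cell lines kept in RPMI with 10% FCS, 2 mM L-glutamine, penicillin/streptomycin at 37 °C, 5% CO2. Exposure 72 h to 10 concentrations from 10 to 0.0026 μg/mL. Cells fixed in 1% glutaraldehyde, stained with 0.4% SRB for 30 min, dye extracted in 10 mM Trizma base, absorbance read at 490 nm. GI50 from triplicate dose-response cultures by NCI algorithm; mean ± SD of three independent experiments.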

The species named for test [2] is Bos taurus. Description: Inhibition of bovine brain tubulin polymerization at 1 uM after 30 mins by spectrophotometric analysis.
The next test concerns HT-29. In words: Growth inhibition of human HT-29 cells after 72 hrs by SRB assay. It counts as functional. The following applies: HT-29, 72 h. Summed up: as §1
The test system of test [3] is A549. In words: Antimitotic activity in human A549 cells assessed as induction of microtubule depolymerization at 0.05 to 100 uM after 20 hrs by Hoechst 33342 staining-based fluorescence microscopy. In kind it is functional, cell-based. The gist of the method: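 A-549 lung carcinoma cells plated at 150 000 cells/ml on coverslips, cultured overnight, then exposed to ligands or DMSO vehicle (residual DMSO <0.5%). Cells permeabilised with Triton X100, fixed in 3.7% formaldehyde, stained with DM1A anti-α-tubulin and FITC secondary, chromatin stained with 1 μg/mL Hoechst 33342. Examined by epifluorescence microscopy. Methods state 24 h exposure; legend states 20 h.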

For test [4], the system named is A549. In words: Growth inhibition of human A549 cells after 72 hrs by SRB assay. In kind it is functional. The following applies: A549, 72 h. Summed up: as §1
On the technique in general: The SRB assay estimates cell density from bound dye.

Test [5] relates to A549. Description: Cell cycle arrest in human A549 cells assessed as accumulation at G2/M phase at 0.001 to 100 uM after 20 hrs by propidium iodide staining-based flow cytometry. It counts as functional. The gist of the method:
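A-549 cells (180 000 per mL) incubated 20 h with ligands from 1 nM to 100 μM, with untreated and DMSO vehicle controls. Cells fixed in 70% ethanol, RNase-treated and stained with propidium iodide. DNA content read by flow cytometry to give percent of cells in each cycle phase. Lowest concentration giving G2/M arrest recorded.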
Background: A flow cytometer gives signals particle by particle.

Where a name gives a salt, the structure may show the parent alone. Calls of active or inactive are those of the source. No cut-off for these calls is given here.

The GI50 is the concentration that inhibits growth by half. A low value points to more potent growth inhibition. Broadly, the inhibition is the percentage by which the read-out fell short of the control. Low readings indicate little suppression, high ones strong suppression.

Turning to `COc1cc([C@@H]2c3cc4c(cc3[C@@](O)(C3(O)C5CCCC3CCC5)[C@H]3COC(=O)[C@H]23)OCO4)cc(OC)c1OC` (stereo partly drawn), the Activity in the test filed under Bos taurus [1] is 15%; in the test with A549 [5] it was above 70%. Further, the 50% growth inhibitory concentration (GI50) in the test on SK-BR-3 came to 6720 nM; with HT-29 it was 6420 nM; with A549 [4] it was 5680 nM. The compound also displayed an inhibition in the test filed under Bos taurus [2] of 12%. Further, in the test with A549 [3], the result was Active.
For `COc1cc([C@@H]2c3cc4c(cc3[C@](O)(C3(O)C5CCCC3CCC5)[C@H]3COC(=O)[C@H]23)OCO4)cc(OC)c1OC` (stereo partly drawn), the 50% growth inhibitory concentration (GI50) in the test on SK-BR-3 worked out at 7.39 nM; with HT-29, 5.14 nM; with A549 [4], 6.39 nM. The inhibition in the test filed under Bos taurus [2] was 45.1%. The result in the test with A549 [3] was Active. For the same compound, the Activity in the test on A549 [5] is recorded as above 70%.
Turning to `COc1cc([C@@H]2c3cc4c(cc3[C@](O)([C@](C)(O)C(C)C)[C@H]3COC(=O)[C@H]23)OCO4)cc(OC)c1OC`, the GI50 in the test with SK-BR-3 was 181 nM; in the test on HT-29, 204 nM; with A549 [4], 254 nM.
For the compound `C=C1c2cc3c(cc2[C@@H](c2cc(OC)c(OC)c(OC)c2)[C@@H]2C(=O)OC[C@H]12)OCO3`, the results for the GI50 with SK-BR-3, in the test with HT-29 and in the test on A549 [4] were 66.8 nM, 78.1 nM and 28.1 nM, respectively.
For the compound `COc1cc([C@@H]2c3cc4c(cc3[C@@](O)(C3(O)CCCCC3)[C@H]3COC(=O)[C@H]23)OCO4)cc(OC)c1OC`, the 50% growth inhibitory concentration (GI50) was found to be 610 nM in the test with SK-BR-3, 859 nM with HT-29 and 547 nM with A549 [4].
Taken in the same sequence, the figures for `COc1cc([C@@H]2c3cc4c(cc3/C(=C(\c3ccccc3)C(C)C)[C@H]3COC(=O)[C@@H]23)OCO4)cc(OC)c1OC` were 14300 nM, 11400 nM and 6210 nM.
For `COc1cc([C@@H]2c3cc4c(cc3[C@](O)(C(C)(C)O)[C@H]3COC(=O)[C@H]23)OCO4)cc(OC)c1OC`, in that order: 457 nM, 598 nM and 577 nM.
Take `COc1cc([C@@H]2c3cc4c(cc3[C@](O)(C3(O)CCC3)[C@H]3COC(=O)[C@H]23)OCO4)cc(OC)c1OC`: the values for the GI50 in the test with SK-BR-3, in the test with HT-29 and in the test on A549 [4] were 219 nM, 198 nM and 191 nM, respectively. In the test on A549 [3], the outcome was Active. Moreover, the Activity with A549 [5] is reported as above 70%.
For `COc1cc([C@@H]2c3cc4c(cc3[C@](O)([C@](O)(c3ccccc3)C(C)C)[C@H]3COC(=O)[C@H]23)OCO4)cc(OC)c1OC`, in that order: 148 nM, 159 nM, 139 nM, “Active” and above 70%.
Regarding `COc1cc([C@@H]2c3cc4c(cc3[C@@]3(OC(C)(C)O[C@H]3C)[C@H]3COC(=O)[C@H]23)OCO4)cc(OC)c1OC`, the 50% growth inhibitory concentration (GI50) in the test with SK-BR-3 came to 6140 nM; in the test with HT-29, 6560 nM; with A549 [4], 6020 nM.
Take `COc1cc([C@@H]2c3cc4c(cc3[C@](O)(C(O)(c3ccccc3)c3ccccc3)[C@H]3COC(=O)[C@H]23)OCO4)cc(OC)c1OC`: the GI50 is 313 nM with SK-BR-3, 281 nM in the test with HT-29 and 376 nM with A549 [4].
Turning to `COc1cc([C@@H]2c3cc4c(cc3[C@@](O)(C(O)(c3ccccc3)c3ccccc3)[C@H]3COC(=O)[C@H]23)OCO4)cc(OC)c1OC`, the GI50 with SK-BR-3 came out at 524 nM; in the test with HT-29 it was 528 nM; in the test on A549 [4], 874 nM.
Taken in the same sequence, the figures for `COc1cc([C@@H]2c3cc4c(cc3[C@@]3(OC(C)(C)O[C@@H]3C)[C@H]3COC(=O)[C@H]23)OCO4)cc(OC)c1OC` were 5870 nM, 5230 nM and 6220 nM.
Regarding `COc1cc([C@@H]2c3cc4c(cc3[C@H](O)[C@H]3COC(=O)[C@H]23)OCO4)cc(OC)c1OC` [PODOFILOX], the Activity was 25% in the test filed under Bos taurus [1] and above 70% in the test with A549 [5]. For the same compound, the inhibition in the test listed under Bos taurus [2] turned out to be 7%. In addition, the GI50 in the test on HT-29 and in the test on A549 [4] was 12 nM throughout. Moreover, the result with A549 [3] was Active.
For the compound `COc1cc([C@@H]2c3cc4c(cc3[C@](O)(C3(O)CCCCC3)[C@H]3COC(=O)[C@H]23)OCO4)cc(OC)c1OC`, the concentration for 50% growth inhibition (GI50) amounted to 64.9 nM with SK-BR-3, 97.5 nM in the test with HT-29 and 90.8 nM in the test with A549 [4]. In the test with A549 [3], the result was Active. The Activity in the test with A549 [5] is reported as above 70%.
Regarding `COc1cc([C@@H]2c3cc4c(cc3[C@@](O)(C(C)(C)O)[C@H]3COC(=O)[C@H]23)OCO4)cc(OC)c1OC`, the GI50 amounted to 511 nM in the test on SK-BR-3, 659 nM in the test on HT-29 and 1480 nM in the test with A549 [4].
For `COc1cc([C@@H]2c3cc4c(cc3[C@](O)([C@H](O)C3CC=CCC3)[C@H]3COC(=O)[C@H]23)OCO4)cc(OC)c1OC` (stereo partly drawn), in that order: 2430 nM, 2510 nM and 2030 nM.
Take `COc1cc([C@@H]2c3cc4c(cc3[C@](O)([C@@](C)(O)C(C)C)[C@H]3COC(=O)[C@H]23)OCO4)cc(OC)c1OC`: the 50% growth inhibitory concentration (GI50) turned out to be 1030 nM in the test on SK-BR-3, 1730 nM in the test with HT-29 and 1150 nM with A549 [4].
For `CCC[C@@H](O)[C@@]1(O)c2cc3c(cc2[C@@H](c2cc(OC)c(OC)c(OC)c2)[C@H]2C(=O)OC[C@@H]21)OCO3`, in that order: 288 nM, 404 nM and 279 nM.
Regarding `COc1cc([C@@H]2c3cc4c(cc3[C@](O)(C3(O)CCOCC3)[C@H]3COC(=O)[C@@H]23)OCO4)cc(OC)c1OC`, the figures for the GI50 in the test with SK-BR-3, with HT-29 and in the test with A549 [4] were 25.9 nM, 26.8 nM and 29 nM, respectively. The same compound came in with an inhibition in the test listed under Bos taurus [2] of 21.1%. Also, the result with A549 [3] was Active. Besides, the Activity with A549 [5] is recorded as above 70%.
On to `COc1cc([C@@H]2c3cc4c(cc3[C@@](O)(C3(O)CCCC3)[C@H]3COC(=O)[C@H]23)OCO4)cc(OC)c1OC`, for which the figures for the GI50 in the test with SK-BR-3, with HT-29 and in the test on A549 [4] were 2420 nM, 2720 nM and 1690 nM, respectively.
Take `COc1cc([C@@H]2c3cc4c(cc3[C@](O)(C3(O)CCCC3)[C@H]3COC(=O)[C@H]23)OCO4)cc(OC)c1OC`: the GI50 in the test with SK-BR-3 turned out to be 439 nM; in the test on HT-29 it was 451 nM; with A549 [4], 444 nM. Also, in the test with A549 [3], the outcome was Active. Moreover, the Activity with A549 [5] is on record as above 70%.
For the compound `COc1cc([C@@H]2c3cc4c(cc3[C@](O)(C3(O)CCSCC3)[C@H]3COC(=O)[C@@H]23)OCO4)cc(OC)c1OC`, the GI50 stood at 1780 nM in the test on SK-BR-3, 2620 nM in the test with HT-29 and 3320 nM in the test with A549 [4].
Taken in the same sequence, the figures for `COc1cccc2c1C(=O)c1c(O)c3c(c(O)c1C2=O)C[C@@](O)(C(=O)CO)C[C@@H]3O[C@H]1C[C@H](N)[C@H](O)[C@H](C)O1` [DOXORUBICIN HYDROCHLORIDE] were 65.5 nM, 153 nM and 60.3 nM.
Taken in the same sequence, the figures for `COc1cc([C@@H]2c3cc4c(cc3/C(=C(/C)C(C)C)[C@H]3COC(=O)[C@@H]23)OCO4)cc(OC)c1OC` were 4530 nM, 10200 nM and 7700 nM.
For `COc1cc([C@@H]2c3cc4c(cc3[C@](O)(C3(O)CCCCC3)[C@H]3COC(=O)[C@@H]23)OCO4)cc(OC)c1OC`, in that order: 1250 nM, 2900 nM and 3620 nM.
With `COc1ccc([C@@](C)(O)[C@@]2(O)c3cc4c(cc3[C@@H](c3cc(OC)c(OC)c(OC)c3)[C@H]3C(=O)OC[C@@H]32)OCO4)cc1OC`, the 50% growth inhibitory concentration (GI50) was 4990 nM with SK-BR-3, 4750 nM in the test with HT-29 and 2620 nM in the test on A549 [4].
On to `COc1cc([C@@H]2c3cc4c(cc3[C@@](O)(C3(O)CCOCC3)[C@H]3COC(=O)[C@@H]23)OCO4)cc(OC)c1OC`, for which the GI50 was 8010 nM with SK-BR-3, 15400 nM in the test with HT-29 and 8920 nM with A549 [4]. Also, the inhibition in the test filed under Bos taurus [2] was found to be 2.8%. Moreover, in the test on A549 [3], the outcome was Active. Also, in the test on A549 [5], the Activity is recorded as above 70%.
Consider `COc1cc([C@@H]2c3cc4c(cc3C(=C(C)C)[C@H]3COC(=O)[C@@H]23)OCO4)cc(OC)c1OC`, for which the GI50 came out at 3780 nM in the test with SK-BR-3, 8280 nM with HT-29 and 6440 nM in the test with A549 [4].
Take `COc1cc([C@@H]2c3cc4c(cc3[C@@H](O)[C@H]3COC(=O)[C@H]23)OCO4)cc(OC)c1OC` [EPIPODOPHYLLOTOXIN]: the concentration for 50% growth inhibition (GI50) in the test on HT-29 and in the test on A549 [4] was 60 nM in each case.

Values taken from ChEMBL document CHEMBL2163197, “Synthesis and antimitotic and tubulin interaction profiles of novel pinacol derivatives of podophyllotoxins” (2012).
